Measurements published in ChEMBL document CHEMBL2311361, “Diminutive effect on T and B-cell proliferation of non-cytotoxic α-santonin derived 1,2,3-triazoles: a report” (Eur J Med Chem, 2013).

Columns and labels:
[1] = Cytotoxicity against in Balb/c mouse B cells at 10^-6 M after 48 hrs by MTT assay; format: cell-based; details: 1 µM
Method in brief: (§1)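 Spleens taken aseptically from Balb/c mice (18–22 g). Single-cell suspension made in incomplete RPMI, RBCs lysed with Tris-ammonium chloride, cells washed, resuspended in complete RPMI and checked for viability by trypan blue. Cells seeded at 1 × 10⁶ cells/mL. Compounds in DMSO tested at 1×10⁻⁴, 1×10⁻⁵ and 1×10⁻⁶ M, 48 h, 37 °C, 5% CO₂.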

[2] = Immunosuppressive activity in Balb/c mouse T cells assessed as inhibition of concanavalin A-induced cell proliferation at 10^-4 M after 48 hrs by MTT assay; format: functional; method in brief: as §1
[3] = Immunosuppressive activity in Balb/c mouse B cells assessed as inhibition of LPS-induced cell proliferation at 10^-5 M after 48 hrs by MTT assay; format: functional; method in brief: as §1
[4] = Immunosuppressive activity in Balb/c mouse B cells assessed as inhibition of LPS-induced cell proliferation at 10^-4 M after 48 hrs by MTT assay; format: functional; method in brief: as §1
[5] = Cytotoxicity against in Balb/c mouse T cells at 10^-5 M after 48 hrs by MTT assay; format: cell-based; details: t-cell, 10 µM; method in brief: as §1
[6] = Immunosuppressive activity in Balb/c mouse B cells assessed as inhibition of LPS-induced cell proliferation at 10^-6 M after 48 hrs by MTT assay; format: functional; method in brief: as §1
[7] = Cytotoxicity against in Balb/c mouse T cells at 10^-6 M after 48 hrs by MTT assay; format: cell-based; details: t-cell, 1 µM; method in brief: as §1
[8] = Cytotoxicity against in Balb/c mouse T cells at 10^-4 M after 48 hrs by MTT assay; format: cell-based; details: t-cell, 100 µM; method in brief: as §1
[9] = Immunosuppressive activity in Balb/c mouse T cells assessed as inhibition of concanavalin A-induced cell proliferation at 10^-6 M after 48 hrs by MTT assay; format: functional; details: for inhibition at 1 µM: Mus musculus, Balb/c, T-cell, 48 h; method in brief: as §1
[10] = Cytotoxicity against in Balb/c mouse B cells at 10^-5 M after 48 hrs by MTT assay; format: cell-based; details: 10 µM; method in brief: as §1
[11] = Cytotoxicity against in Balb/c mouse B cells at 10^-4 M after 48 hrs by MTT assay; format: cell-based; details: 100 µM; method in brief: as §1
[12] = Immunosuppressive activity in Balb/c mouse T cells assessed as inhibition of concanavalin A-induced cell proliferation at 10^-5 M after 48 hrs by MTT assay; format: functional; method in brief: as §1
[13] = Immunostimulant activity in Balb/c mouse T cells assessed as inhibition of concanavalin A-induced cell proliferation at 10^-6 M after 48 hrs by MTT assay; format: functional; method in brief: as §1
[14] = Immunostimulant activity in Balb/c mouse T cells assessed as inhibition of concanavalin A-induced cell proliferation at 10^-4 M after 48 hrs by MTT assay; format: functional; details: for inhibition at 100 µM: Mus musculus, Balb/c, T-cell, 48 h; method in brief: as §1
[15] = Immunostimulant activity in Balb/c mouse T cells assessed as inhibition of concanavalin A-induced cell proliferation at 10^-5 M after 48 hrs by MTT assay; format: functional; method in brief: as §1
[16] = Immunostimulant activity in Balb/c mouse B cells assessed as inhibition of LPS-induced cell proliferation at 10^-4 M after 48 hrs by MTT assay; format: functional; method in brief: as §1
[17] = Immunostimulant activity in Balb/c mouse B cells assessed as inhibition of LPS-induced cell proliferation at 10^-6 M after 48 hrs by MTT assay; format: functional; method in brief: as §1

| Compound | Activity [1] | inhibition at 100 µM [2] | inhibition at 10 µM [3] | inhibition at 100 µM [4] | Activity [5] | inhibition at 1 µM [6] | Activity [7] | Activity [8] | inhibition at 1 µM [9] | Activity [10] | Activity [11] | inhibition at 10 µM [12] | inhibition at 1 µM [13] | inhibition (INH) [14] | inhibition at 100 µM [14] | inhibition at 10 µM [15] | inhibition (INH) [9] | inhibition at 100 µM [16] | inhibition at 1 µM [17] |
| --- | --- | --- | --- | --- | --- | --- | --- | --- | --- | --- | --- | --- | --- | --- | --- | --- | --- | --- | --- |
| Cc1cc(OCc2cnnn2-c2cccc(C(N)=O)c2)c(C)c2c1CC[C@H]1[C@H](C)C(=O)O[C@@H]21 | Non-toxic | 6.31% | 36.8% | 8.42% | Non-toxic | 44.2% | Non-toxic | Non-toxic | 28.4% | Non-toxic | Non-toxic | 29.5% |  |  |  |  |  |  |  |
| COc1cc(-n2nncc2COc2cc(C)c3c(c2C)[C@@H]2OC(=O)[C@@H](C)[C@@H]2CC3)cc(OC)c1OC | Non-toxic | 16.8% | 26.3% | 14.7% | Non-toxic | 16.8% | Non-toxic | Non-toxic | 20% | Non-toxic | Non-toxic | 14.7% |  |  |  |  |  |  |  |
| Cc1ccc(I)cc1-n1nncc1COc1cc(C)c2c(c1C)[C@@H]1OC(=O)[C@@H](C)[C@@H]1CC2 | Non-toxic | 15.8% | 14.7% | 16.8% | Non-toxic | 34.7% | Non-toxic | Non-toxic | 15.8% | Non-toxic | Non-toxic | 20% |  |  |  |  |  |  |  |
| C#CCOc1cc(C)c2c(c1C)[C@@H]1OC(=O)[C@@H](C)[C@@H]1CC2 | Toxic | 12.2% | 22.2% | 36.8% | Non-toxic | 29.9% | Toxic | Non-toxic |  | Non-toxic | Non-toxic | 1.21% | 24.4% |  |  |  |  |  |  |
| Cc1cc(OCc2cnnn2-c2cc(F)ccc2I)c(C)c2c1CC[C@H]1[C@H](C)C(=O)O[C@@H]21 | Toxic |  | 24.2% | 14.2% | Non-toxic | 20.8% | Toxic | Toxic | 21.4% | Non-toxic | Toxic | 31.4% |  | 19.16% | 19.2% | 10.8% | 17.5% |  |  |
| Cc1cc(OCc2cnnn2-c2ccc3c(c2)OCO3)c(C)c2c1CC[C@H]1[C@H](C)C(=O)O[C@@H]21 | Non-toxic | 29.5% | 50.5% | 32.6% | Non-toxic | 14.7% | Non-toxic | Non-toxic | 29.5% | Non-toxic | Non-toxic | 45.3% |  |  |  |  |  |  |  |
| CC(=O)Nc1ccc(-n2nncc2COc2cc(C)c3c(c2C)[C@@H]2OC(=O)[C@@H](C)[C@@H]2CC3)cc1 | Toxic |  | 15% |  | Non-toxic | 25% | Toxic | Toxic | 20% | Non-toxic | Toxic |  |  |  | 27.5% | 13.3% |  | 16.7% |  |
| Cc1cc(OCc2cnnn2-c2ccc(Cl)nc2)c(C)c2c1CC[C@H]1[C@H](C)C(=O)O[C@@H]21 | Toxic |  | 8.57% |  | Non-toxic |  | Toxic | Non-toxic | 20.8% | Non-toxic | Non-toxic |  |  |  | 8.57% | 12.8% |  | 75.7% | 45.7% |
